“And” between values parts separate entries of the source, which are not always exact repeats. Identical values can stand only once.
Tested on: Fibroblast
Assay: Multiplex assay against human fibroblast
Assay type: toxicity, cell-based
Procedure, shortened: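 With compound added, live cells were imaged on a CQ1 microscope at 37°C and 5% CO2; staining with Hoechst33342, BioTracker Green Microtubule Cytoskeleton Dye, MitoTracker Red and Annexin V Alexa Fluor 680 had been done at seeding. The CellPathfinder machine-learning gating scheme split cells into Hoechst high-intensity objects or normal cells, normal cells into healthy, pyknosed or fragmented nuclei, and pyknosed cells into mitotic or apoptotic. The tubulin, mitochondrial-mass and membrane-permeability phenotypes are per cents of healthy-nucleus cells.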

[1] = 12 h, 1 µM, compound concentration 1 uM
[2] = 12 h, 10 µM, compound concentration 10 uM
[3] = 24 h, 1 µM, compound concentration 1 uM
[4] = 24 h, 10 µM, compound concentration 10 uM
[5] = 48 h, 1 µM, compound concentration 1 uM
[6] = 48 h, 10 µM, compound concentration 10 uM

SMILES: CC(C)(C)c1ccc(S(=O)(=O)Nc2ccc(Cl)cc2C(=O)c2cc[n+]([O-])cc2)cc1 [VERCIRNON]
- Population Apoptotic (%) [1]: 63% and 50%
- Population Fragmented Nuclei (%) [1]: 19% and 27%
- Population Healthy Nuclei (%) [1]: 65% and 46%
- Population Hoechst High Intensity Objects (%) [1]: 2% and 7%
- Population Membrane Permeable-Phenotype (%) [1]: 1% and 6%
- Population Mitochondria Different-Phenotype (%) [1]: 3% and 1%
- Population Mitotic Cells (%) [1]: 36% and 50%
- Population Normal (%) [1]: 97% and 92%
- Population Pyknosed Nuclei (%) [1]: 15% and 25%
- Population Tubulin-Different-Phenotype (%) [1]: 20% and 41%
- Total Cell Count [1]: 148 and 152
- Population Apoptotic (%) [2]: 59% and 48%
- Population Fragmented Nuclei (%) [2]: 14% and 30%
- Population Healthy Nuclei (%) [2]: 64% and 44%
- Population Hoechst High Intensity Objects (%) [2]: 3% and 5%
- Population Membrane Permeable-Phenotype (%) [2]: 3% and 8%
- Population Mitochondria Different-Phenotype (%) [2]: 1% and 10%
- Population Mitotic Cells (%) [2]: 40% and 51%
- Population Normal (%) [2]: 96% and 94%
- Population Pyknosed Nuclei (%) [2]: 21% and 25%
- Population Tubulin-Different-Phenotype (%) [2]: 46% and 66%
- Total Cell Count [2]: 107 and 114
- Population Apoptotic (%) [3]: 55% and 54%
- Population Fragmented Nuclei (%) [3]: 23% and 25%
- Population Healthy Nuclei (%) [3]: 62% and 57%
- Population Hoechst High Intensity Objects (%) [3]: 0% and 7%
- Population Membrane Permeable-Phenotype (%) [3]: 4% and 7%
- Population Mitochondria Different-Phenotype (%) [3]: 1%
- Population Mitotic Cells (%) [3]: 45%
- Population Normal (%) [3]: 99% and 92%
- Population Pyknosed Nuclei (%) [3]: 14% and 16%
- Population Tubulin-Different-Phenotype (%) [3]: 27% and 40%
- Total Cell Count [3]: 141 and 142
- Population Apoptotic (%) [4]: 66% and 41%
- Population Fragmented Nuclei (%) [4]: 16% and 32%
- Population Healthy Nuclei (%) [4]: 66% and 42%
- Population Hoechst High Intensity Objects (%) [4]: 1% and 0%
- Population Mitochondria Different-Phenotype (%) [4]: 2% and 9%
- Population Mitotic Cells (%) [4]: 33% and 58%
- Population Normal (%) [4]: 98% and 99%
- Population Pyknosed Nuclei (%) [4]: 16% and 24%
- Population Tubulin-Different-Phenotype (%) [4]: 40% and 82%
- Total Cell Count [4]: 114 and 120
- Population Apoptotic (%) [5]: 61% and 62%
- Population Fragmented Nuclei (%) [5]: 29% and 32%
- Population Healthy Nuclei (%) [5]: 58% and 55%
- Population Hoechst High Intensity Objects (%) [5]: 1% and 6%
- Population Membrane Permeable-Phenotype (%) [5]: 1% and 6%
- Population Mitochondria Different-Phenotype (%) [5]: 1% and 9%
- Population Mitotic Cells (%) [5]: 38% and 37%
- Population Normal (%) [5]: 98% and 93%
- Population Pyknosed Nuclei (%) [5]: 12% and 11%
- Population Tubulin-Different-Phenotype (%) [5]: 25% and 37%
- Total Cell Count [5]: 151 and 145
- Population Apoptotic (%) [6]: 62% and 46%
- Population Fragmented Nuclei (%) [6]: 22% and 42%
- Population Healthy Nuclei (%) [6]: 64% and 46%
- Population Hoechst High Intensity Objects (%) [6]: 2% and 4%
- Population Mitochondria Different-Phenotype (%) [6]: 0% and 12%
- Population Mitotic Cells (%) [6]: 37% and 53%
- Population Normal (%) [6]: 97% and 95%
- Population Pyknosed Nuclei (%) [6]: 13% and 11%
- Population Tubulin-Different-Phenotype (%) [6]: 38% and 72%
- Total Cell Count [6]: 120 and 122

SMILES: COC[C@@H](c1ccc(C(F)(F)F)cc1)N1CCN(C2(C)CCN(C(=O)c3c(C)ncnc3C)CC2)C[C@@H]1C.O=C(O)/C=C\C(=O)O [VICRIVIROC MALEATE]
- Population Apoptotic (%) [1]: 36%
- Population Fragmented Nuclei (%) [1]: 23%
- Population Healthy Nuclei (%) [1]: 53% and 51%
- Population Hoechst High Intensity Objects (%) [1]: 4%
- Population Membrane Permeable-Phenotype (%) [1]: 2% and 5%
- Population Mitochondria Different-Phenotype (%) [1]: 11% and 13%
- Population Mitotic Cells (%) [1]: 63%
- Population Normal (%) [1]: 95%
- Population Pyknosed Nuclei (%) [1]: 22% and 25%
- Population Tubulin-Different-Phenotype (%) [1]: 16% and 41%
- Total Cell Count [1]: 138 and 190
- Population Apoptotic (%) [2]: 58% and 33%
- Population Fragmented Nuclei (%) [2]: 26% and 48%
- Population Healthy Nuclei (%) [2]: 59% and 33%
- Population Hoechst High Intensity Objects (%) [2]: 17% and 20%
- Population Membrane Permeable-Phenotype (%) [2]: 2% and 12%
- Population Mitochondria Different-Phenotype (%) [2]: 4%
- Population Mitotic Cells (%) [2]: 41% and 66%
- Population Normal (%) [2]: 82% and 79%
- Population Pyknosed Nuclei (%) [2]: 14% and 18%
- Population Tubulin-Different-Phenotype (%) [2]: 45% and 67%
- Total Cell Count [2]: 208 and 186
- Population Apoptotic (%) [3]: 66% and 30%
- Population Fragmented Nuclei (%) [3]: 21% and 28%
- Population Healthy Nuclei (%) [3]: 57% and 50%
- Population Hoechst High Intensity Objects (%) [3]: 3%
- Population Membrane Permeable-Phenotype (%) [3]: 1% and 8%
- Population Mitochondria Different-Phenotype (%) [3]: 7% and 20%
- Population Mitotic Cells (%) [3]: 33% and 69%
- Population Normal (%) [3]: 96%
- Population Pyknosed Nuclei (%) [3]: 20% and 21%
- Population Tubulin-Different-Phenotype (%) [3]: 18% and 41%
- Total Cell Count [3]: 138 and 204
- Population Apoptotic (%) [4]: 73% and 42%
- Population Fragmented Nuclei (%) [4]: 23% and 46%
- Population Healthy Nuclei (%) [4]: 64% and 39%
- Population Hoechst High Intensity Objects (%) [4]: 12% and 21%
- Population Membrane Permeable-Phenotype (%) [4]: 0% and 8%
- Population Mitochondria Different-Phenotype (%) [4]: 5% and 12%
- Population Mitotic Cells (%) [4]: 26% and 57%
- Population Normal (%) [4]: 87% and 78%
- Population Pyknosed Nuclei (%) [4]: 11% and 14%
- Population Tubulin-Different-Phenotype (%) [4]: 42% and 60%
- Total Cell Count [4]: 196 and 183
- Population Apoptotic (%) [5]: 59% and 53%
- Population Fragmented Nuclei (%) [5]: 21% and 33%
- Population Healthy Nuclei (%) [5]: 56% and 50%
- Population Hoechst High Intensity Objects (%) [5]: 3% and 5%
- Population Membrane Permeable-Phenotype (%) [5]: 0% and 9%
- Population Mitochondria Different-Phenotype (%) [5]: 7% and 19%
- Population Mitotic Cells (%) [5]: 40% and 46%
- Population Normal (%) [5]: 96% and 95%
- Population Pyknosed Nuclei (%) [5]: 21% and 15%
- Population Tubulin-Different-Phenotype (%) [5]: 34% and 58%
- Total Cell Count [5]: 127 and 180
- Population Apoptotic (%) [6]: 73% and 53%
- Population Fragmented Nuclei (%) [6]: 23% and 54%
- Population Healthy Nuclei (%) [6]: 65% and 35%
- Population Hoechst High Intensity Objects (%) [6]: 14% and 20%
- Population Membrane Permeable-Phenotype (%) [6]: 0% and 9%
- Population Mitochondria Different-Phenotype (%) [6]: 5% and 10%
- Population Mitotic Cells (%) [6]: 26% and 46%
- Population Normal (%) [6]: 85% and 79%
- Population Pyknosed Nuclei (%) [6]: 10% and 9%
- Population Tubulin-Different-Phenotype (%) [6]: 48% and 61%
- Total Cell Count [6]: 206 and 193
